Source: ChEMBL document CHEMBL1131218, “Antineoplastic agents. 379. Synthesis of phenstatin phosphate” (J Med Chem, 1998)
Values after ≈ are worked out from the molar mass of the structure shown.

Legend:
[1] = target: Tubulin (Bos taurus, UniProt Q6B856+Q862L2+Q862F3); assay: The compound was tested for the concentration to inhibit 50% of tubulin polymerization.; format: protein assay
Method in brief: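 Purified bovine brain tubulin at 1.0 mg/mL (10 μM) in 0.8 M monosodium glutamate pH 6.6 with 4% DMSO. Drug was preincubated with tubulin for 15 min at 30 °C, then chilled. GTP was added to 0.4 mM and assembly started by a jump from 0 to 30 °C, followed by spectrophotometer.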

[2] = species on record: Bos taurus; assay: Percentage inhibition of colchicine binding to tubulin by compound was evaluated; design: concentration or dose not given beside the values; conditions: concentration not given here
[3] = system: Panel NCI-60 (60 carcinoma cell lines); assay: The compound was tested for the concentration for 50% growth inhibition of NCI 60 cell line human tumor screen expressed in 10e-8 M; format: functional
Method in brief: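 NCI 60-cell-line screen, run in triplicate. Compounds tested in three concentration ranges (top 10⁻⁵, 10⁻⁶ and 10⁻⁷ M), each with five 10-fold dilutions. The mean panel GI50 across lines is reported with SD.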

[4] = Concentration to inhibit 50% of tubulin polymerization from bovine brain; design: species or system Bos taurus
Method in brief: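 Purified, electrophoretically homogeneous bovine brain tubulin at 1.0 mg/mL (10 μM) in 0.8 M monosodium glutamate pH 6.6 with 4% (v/v) DMSO and varying drug concentrations. Preincubated 15 min at 30 °C, chilled on ice, then GTP added (0.4 mM final). Assembly started by a jump from 0 to 30 °C and followed by turbidity. IC50 taken from extent of assembly at 20 min. Active compounds run in at least three independent experiments.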

[5] = system: KM-20L2; assay: The compound was tested for the concentration to inhibit 50% of colon KM20L2 cell lines.; format: functional; conditions: Homo sapiens
[6] = system: NCI-H460; assay: The compound was tested for the concentration to inhibit 50% lung-NSC NCI-H460 cell lines.; format: functional; conditions: Homo sapiens
[7] = system: OVCAR; assay: The compound was tested for the concentration to inhibit 50% of ovarian OVCAR cell lines.; format: functional; conditions: Homo sapiens
[8] = system: P388; assay: The compound was tested for the concentration to inhibit 50% of leukemia P388 cell lines.; format: functional; conditions: Mus musculus
[9] = system: SF-295; assay: The compound was tested for the concentration to inhibit 50% of CNS SF-295 cell lines.; format: functional; conditions: Homo sapiens
[10] = system: SK-MEL-5; assay: The compound was tested for the concentration to inhibit 50% of melanoma SK-MEL-5 cell lines.; format: functional; conditions: Homo sapiens
[11] = system: A498; assay: The compound was tested for the concentration to inhibit 50% of renal A498 cell lines.; format: functional; conditions: Homo sapiens

| SMILES | inhibition [2] [%] | GI50 [3] [µM] | IC50 [4] [µM] | other results |
| --- | --- | --- | --- | --- |
| COc1ccc(/C=C\c2cc(OC)c(OC)c(OC)c2)cc1 | 97 | – | – | IC50 [1]: 1.3 µM |
| COc1ccc(C(=O)c2cc(OC)c(OC)c(OC)c2)cc1OC(C)=O | 71 | – | – | IC50 [1]: 3.5 µM |
| COc1cc(OC)cc(C(=O)c2cc(OC)c(OC)c(OC)c2)c1 | 58 | 0.543 | 3.6 | – |
| COc1ccc(/C=C\c2cc(OC)c(OC)c(OC)c2)cc1OP(=O)([O-])[O-].[Na+].[Na+] [FOSBRETABULIN DISODIUM] | 4 | – | – | GI50 [5]: 0.34 µg/mL; GI50 [6]: 0.029 µg/mL; GI50 [7]: 0.023 µg/mL; GI50 [8]: 0.0004 µg/mL; GI50 [9]: 0.036 µg/mL; GI50 [10]: 0.041 µg/mL; IC50 [1]: > 80 µM; GI50 [11]: 0.041 µg/mL |
| COc1ccc(C(=O)c2cc(OC)c(OC)c(OC)c2)cc1O [PHENSTATIN] | 86 | 0.0601 | 1 | GI50 [5]: 0.04 µg/mL (≈ 0.126 µM); GI50 [6]: 0.0057 µg/mL (≈ 0.0179 µM); GI50 [7]: 0.0023 µg/mL (≈ 0.00723 µM); GI50 [8]: 0.0033 µg/mL (≈ 0.0104 µM); GI50 [9]: 0.052 µg/mL (≈ 0.163 µM); GI50 [10]: 0.0038 µg/mL (≈ 0.0119 µM); GI50 [11]: 0.38 µg/mL (≈ 1.19 µM) |
| COc1ccc(/C=C\c2cc(OC)c(OC)c(OC)c2)cc1O | 97 | – | – | – |
| COc1ccc(CCc2cc(OC)c(OC)c(OC)c2)cc1O | 77 | – | 2.1 | – |
| COc1ccc(CCc2cc(OC)c(OC)c(OC)c2)cc1 | 54 | – | 3.2 | – |
| COc1cc(C(=O)c2cc(F)cc(F)c2)cc(OC)c1OC | 0 | 4.94 | 39 | – |
| COc1cc(C(=O)c2cc(Cl)cc(Cl)c2)cc(OC)c1OC | 1 | 5.12 | 36 | – |
| COc1ccc(C(=O)c2cc(OC)c(OC)c(OC)c2)cc1OP(=O)([O-])O.[Na+] | 37 | – | – | GI50 [5]: 0.27 µg/mL; GI50 [6]: 0.035 µg/mL; GI50 [7]: 0.0025 µg/mL; GI50 [8]: < 0.001 µg/mL; GI50 [9]: 0.012 µg/mL; GI50 [10]: 0.0047 µg/mL; IC50 [1]: 21 µM; GI50 [11]: 0.05 µg/mL |
| COc1ccc(Cc2cc(OC)c(OC)c(OC)c2)cc1 | 56 | – | 4.4 | – |
| COc1cc(C(=O)c2ccc3c(c2)OCO3)cc(OC)c1OC | 0 | 2.7 | 15 | – |
| COc1cc(C(=O)c2cc(C)cc(C)c2)cc(OC)c1OC | 7 | 3.48 | 11 | – |
| COc1ccc(C(=O)c2cc(OC)c(OC)c(OC)c2)cc1OC | 1 | 5.11 | 15 | – |
| COc1ccc(Cc2cc(OC)c(OC)c(OC)c2)cc1O | 65 | – | 3.3 | – |
